Test results reported in ChEMBL document CHEMBL1122134, “Antimalarials. 14. 5-(aryloxy)-4-methylprimaquine analogues. A highly effective series of blood and tissue schizonticidal agents” (1982).

Columns and labels:
[1] = tested on: Mus musculus; experiment: Suppressive antimalarial activity against Plasmodium berghei in Rane mice (Mus musculus) test (five mice (Mus musculus)) 10 mg/kg(X 1); assay type: functional
How it was run: (§1)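 Mice infected with Plasmodium berghei; five mice per dose. A single subcutaneous dose (mg/kg, ×1) was given 72 h after infection. Activity was scored as the increase in mean survival time over infected controls, with an increase of at least 100% counted as active. Cures are mice surviving at 60 days postinfection. Deaths attributed to the drug were scored as toxic.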

[2] = tested on: Mus musculus; experiment: Number of animals found toxic out of five mice (Mus musculus) infected with Plasmodium berghei at 320 mg/kg(X 1) subcutaneous administration
[3] = tested on: Mus musculus; experiment: Suppressive antimalarial activity against Plasmodium berghei in Rane mice (Mus musculus) test (five mice (Mus musculus)) at a dose of 5 mg/kg(X 1); assay type: functional; how it was run: as §1
[4] = tested on: Mus musculus; experiment: Number of cures out of five mice (Mus musculus) infected with Plasmodium berghei at 320 mg/kg(X 1) subcutaneous administration
[5] = tested on: Mus musculus; experiment: Number of cures out of five mice (Mus musculus) infected with Plasmodium berghei at 640 mg/kg(X 1) subcutaneous administration
[6] = tested on: Mus musculus; experiment: Number of cures out of five mice (Mus musculus) infected with Plasmodium berghei at 20 mg/kg(X 1) subcutaneous administration
[7] = tested on: Plasmodium cynomolgi; experiment: Cures in sporozoite-induced Plasmodium cynomolgi infected Rhesus monkeys (Macaca mulatta) at 1 mg/kg/day (x 7) peroral dose; n=3; assay type: functional; conditions: route oral
[8] = tested on: Mus musculus; experiment: Number of cures out of five mice (Mus musculus) infected with Plasmodium berghei at 80 mg/kg(X 1) subcutaneous administration
[9] = Molar primaquine Index value of compound was determined; assay type: functional
[10] = tested on: Mus musculus; experiment: Number of cures out of five mice (Mus musculus) infected with Plasmodium berghei at 160 mg/kg(X 1) subcutaneous administration
[11] = tested on: Plasmodium cynomolgi; experiment: Cures in sporozoite-induced Plasmodium cynomolgi infected Rhesus monkeys (Macaca mulatta) on 0.316 mg/kg/day peroral dose after 7 days, n=2; assay type: functional; conditions: route oral
[12] = tested on: Mus musculus; experiment: Number of cures out of five mice (Mus musculus) infected with Plasmodium berghei at 40 mg/kg(X 1) subcutaneous administration
[13] = tested on: Plasmodium cynomolgi; experiment: Cures in sporozoite-induced Plasmodium cynomolgi infected Rhesus monkeys (Macaca mulatta) on 0.1 mg/kg/day peroral dose after 7 days, n=2; assay type: functional; conditions: route oral
[14] = tested on: Mus musculus; experiment: Number of cures out of five mice (Mus musculus) infected with Plasmodium berghei at 10 mg/kg(X 1) subcutaneous administration
[15] = tested on: Plasmodium cynomolgi; experiment: Cures in sporozoite-induced Plasmodium cynomolgi infected Rhesus monkeys (Macaca mulatta) on 0.1 mg/kg/day peroral dose after 7 days, n=3; assay type: functional; conditions: route oral
[16] = tested on: Mus musculus; experiment: Number of animals found toxic out of five mice (Mus musculus) infected with Plasmodium berghei at 640 mg/kg(X 1) subcutaneous administration
[17] = tested on: Mus musculus; experiment: as above; remark: listed apart in the source
[18] = tested on: Mus musculus; experiment: Number of animals found toxic out of five mice (Mus musculus) infected with Plasmodium berghei at 320 mg/kg(X 1)subcutaneous administration
[19] = tested on: Mus musculus; experiment: Suppressive antimalarial activity against Plasmodium berghei in Rane mice (Mus musculus) test (five mice (Mus musculus)) at a dose of 5 mg/kg(X 1)A-active; assay type: functional; how it was run: as §1
[20] = tested on: Mus musculus; experiment: Suppressive antimalarial activity against Plasmodium berghei in Rane mice (Mus musculus) test (five mice (Mus musculus)) at a dose of 160 mg/kg (X 1); assay type: functional; how it was run: as §1
[21] = tested on: Mus musculus; experiment: Suppressive antimalarial activity against Plasmodium berghei in Rane mice (Mus musculus) test (five mice (Mus musculus))80 mg/kg (X 1); assay type: functional; how it was run: as §1
[22] = tested on: Plasmodium cynomolgi; experiment: Cures in sporozoite-induced Plasmodium cynomolgi infected Rhesus monkeys (Macaca mulatta) on 1.3 mg/kg/day peroral dose after 7 days, n=6; assay type: functional; conditions: route oral
[23] = tested on: Plasmodium cynomolgi; experiment: Cures in sporozoite-induced Plasmodium cynomolgi infected Rhesus monkeys (Macaca mulatta) on 1 mg/kg/day peroral dose after 7 days, n=2; assay type: functional; conditions: route oral
[24] = tested on: Mus musculus; experiment: Suppressive antimalarial activity against Plasmodium berghei in Rane mice (Mus musculus) test (five mice (Mus musculus)) 20 mg/kg (X 1); assay type: functional; how it was run: as §1
[25] = tested on: Mus musculus; experiment: Number of animals found toxic out of five mice (Mus musculus) infected with Plasmodium berghei at 160 mg/kg(X 1)subcutaneous administration
[26] = tested on: Mus musculus; experiment: Suppressive antimalarial activity against Plasmodium berghei in Rane mice (Mus musculus) test (five mice (Mus musculus)) 40 mg/kg (X 1); assay type: functional; how it was run: as §1
[27] = tested on: Plasmodium cynomolgi; experiment: Suppressive failures in sporozoite-induced Plasmodium cynomolgi infected Rhesus monkeys (Macaca mulatta) on 1.75 mg/kg/day peroral dose after 1 day; assay type: functional; conditions: route oral
How it was run: (§2)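 Single oral dose (×1) in P. cynomolgi-infected rhesus monkeys, given alone or with chloroquine phosphate at 5 mg/kg of salt (×7). Drug was given in salt form but dose calculated as free base. Each animal scored as cure (C), suppressive failure (SF, blood not cleared) or relapse (R, tissues not cleared).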

[28] = tested on: Plasmodium cynomolgi; experiment: Relapses in sporozoite-induced Plasmodium cynomolgi infected Rhesus monkeys (Macaca mulatta) on 0.875 mg/kg/day peroral dose after 1 day; assay type: functional; conditions: route oral; how it was run: as §2
[29] = tested on: Plasmodium cynomolgi; experiment: Suppressive failures in sporozoite-induced Plasmodium cynomolgi infected Rhesus monkeys (Macaca mulatta) on 0.875 mg/kg/day peroral dose after 1 day; assay type: functional; conditions: route oral; how it was run: as §2
[30] = tested on: Plasmodium cynomolgi; experiment: Cures in sporozoite-induced Plasmodium cynomolgi infected Rhesus monkeys (Macaca mulatta) on 7 mg/kg/day peroral dose after 1 day; assay type: functional; conditions: route oral; how it was run: as §2
[31] = tested on: Mus musculus; experiment: Mean survival time of mice (Mus musculus) infected with Plasmodium berghei at 5 mg/kg(X 1)subcutaneous administration
[32] = tested on: Plasmodium cynomolgi; experiment: Cures in sporozoite-induced Plasmodium cynomolgi infected Rhesus monkeys (Macaca mulatta) on peroral 14 mg/kg/day (x 1) dose; assay type: functional; conditions: route oral; how it was run: as §2
[33] = tested on: Mus musculus; experiment: Number of mice (Mus musculus) found toxic when infected with Plasmodium berghei at 640 mg/kg(X 1) subcutaneous administration
[34] = tested on: Plasmodium cynomolgi; experiment: Relapses in sporozoite-induced Plasmodium cynomolgi infected Rhesus monkeys (Macaca mulatta) on 0.4375 mg/kg/day peroral dose after 1 day; assay type: functional; conditions: route oral; how it was run: as §2
[35] = tested on: Plasmodium cynomolgi; experiment: Cures in sporozoite-induced Plasmodium cynomolgi infected Rhesus monkeys (Macaca mulatta) on 3.5 mg/kg/day peroral dose after 1 day; assay type: functional; conditions: route oral; how it was run: as §2
[36] = tested on: Plasmodium cynomolgi; experiment: Suppressive failures in sporozoite-induced Plasmodium cynomolgi infected Rhesus monkeys (Macaca mulatta) on 3.5 mg/kg/day peroral dose after 1 day; assay type: functional; conditions: route oral; how it was run: as §2
[37] = tested on: Mus musculus; experiment: Number of cures out of five mice (Mus musculus) infected with Plasmodium berghei at 5 mg/kg(X 1) subcutaneous administration
[38] = tested on: Plasmodium cynomolgi; experiment: Radical curative activity in sporozoite-induced Plasmodium cynomolgi infected Rhesus monkeys (Macaca mulatta) on 7 mg/kg/day peroral dose after 1 day; assay type: functional; conditions: route oral; how it was run: as §2
[39] = tested on: Plasmodium cynomolgi; experiment: Radical curative activity in sporozoite-induced Plasmodium cynomolgi infected Rhesus monkeys (Macaca mulatta) on 1.75 mg/kg/day oral dose after 1 day; assay type: functional; how it was run: as §2
[40] = tested on: Plasmodium cynomolgi; experiment: Radical curative activity in sporozoite-induced Plasmodium cynomolgi infected Rhesus monkeys (Macaca mulatta) on 14 mg/kg/day peroral dose after 1 day; assay type: functional; conditions: route oral; how it was run: as §2
[41] = tested on: Plasmodium cynomolgi; experiment: Radical curative activity in sporozoite-induced Plasmodium cynomolgi infected Rhesus monkeys (Macaca mulatta) after 3.5 mg/kg/day (x1) oral dose; assay type: functional; how it was run: as §2

| Structure (SMILES) | Cures [4] | Cures [5] | Cures [6] | Cures [7] | Cures [8] | Molar primaquine Index [9] | Cures [10] | Cures [11] | Cures [12] | Toxic animals (out of 5) [2] | Cures [14] | Cures [15] | Cures [16] | further results |
| --- | --- | --- | --- | --- | --- | --- | --- | --- | --- | --- | --- | --- | --- | --- |
| COc1ccc(Oc2c(OC)cc(NC(C)CCCN)c3nccc(C)c23)cc1.O=P(O)(O)O (stereo not given) | 5 | 2 | 1 | 3 | 5 | 4.3 | 5 | 2 | 5 |  |  |  |  | MST [1]: 5.9; Cures [2]: 0; MST [3]: 5.5; Cures [13]: 0 |
| COc1cc(NC(C)CCCN)c2nccc(C)c2c1Oc1ccc(Cl)cc1Cl.O=P(O)(O)O (stereo not given) | 4 | 3 | 5 | 3 | 5 | 1.3 | 5 | 1 | 5 | 1 | 1 | 0 | 2 | MST [3]: 5 |
| COc1cc(NC(C)CCCN)c2nccc(C)c2c1Oc1ccc(F)cc1.O=P(O)(O)O (stereo not given) | 4 | 3 | 4 | 3 | 5 | 4.2 | 5 | 2 | 5 |  | 3 | 0 |  | Cures [17]: 2; Cures [18]: 1; MST [19]: 7 |
| COc1cc(NC(C)CCCN)c2ncccc2c1.O=P(O)(O)O.O=P(O)(O)O (stereo not given) [PRIMAQUINE PHOSPHATE] |  |  |  |  |  |  |  | 0 |  | 5 |  |  | 5 | MST [20]: 10.8; MST [21]: 9.4; Cures [22]: 6; Cures [23]: 1; MST [24]: 4; Cures [25]: 2; MST [26]: 5 |
| COc1cc(NC(C)CCCN)c2nccc(C)c2c1Oc1cccc(C(F)(F)F)c1.O=C(O)CCC(=O)O (stereo not given) | 5 | 1 | 5 |  | 5 | 4.8 | 5 | 2 | 5 |  | 2 |  |  | Suppressive failures [27]: 4; Relapses [28]: 1; Suppressive failures [29]: 3; Cures [30]: 2; MST [31]: 6.9; Cures [32]: 1; Cures [33]: 4; Relapses [34]: 4; Cures [35]: 1; Suppressive failures [36]: 1; Cures [23]: 2; Cures [13]: 0 |
| COc1cc(NC(C)CCCN)c2nccc(C)c2c1Oc1ccc(Cl)c(Cl)c1.O=P(O)(O)O (stereo not given) | 5 | 5 | 5 | 3 | 5 | 1.3 | 5 | 1 | 5 |  | 5 | 0 |  | Cures [37]: 4 |
| COc1cc(NC(C)CCCN)c2ncccc2c1 (stereo not given) [PRIMAQUINE] |  |  |  |  |  |  |  |  |  | 5 |  |  | 5 | Cures [38]: 1; Cures [39]: 2; MST [20]: 7; MST [21]: 6.4; Cures [40]: 2; Cures [41]: 2; MST [24]: 2.2; MST [26]: 4.2 |
| COc1cc(NC(C)CCCN)c2ncccc2c1 (stereo not given) |  |  |  |  |  | 1 |  |  |  |  |  |  |  |  |
